# Compound activity: PubChem, Johns Hopkins Ion Channel Center
# RGS4 block: human RGS4 inhibition; P49798; B-score at 10 µM; HEK293 M3R/RGS4 inducible, Fluo-4 calcium flux; stronger effect = higher value; triggered by carbachol at its EC20; 310,000 tested, 0.45% active;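 active = B-score, a plate-corrected calcium signal, over three deviations above library mean, with baseline fluorescence within five deviations of library mean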;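 note: RGS4 expression induced by doxycycline in cells with stable M3 receptor; B-score is computed from the integrated fluorescence ratio over baseline after carbachol; higher B-score means a larger calcium signal and so more RGS4 inhibition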
# Target sequence (P49798 whole entry, looked up): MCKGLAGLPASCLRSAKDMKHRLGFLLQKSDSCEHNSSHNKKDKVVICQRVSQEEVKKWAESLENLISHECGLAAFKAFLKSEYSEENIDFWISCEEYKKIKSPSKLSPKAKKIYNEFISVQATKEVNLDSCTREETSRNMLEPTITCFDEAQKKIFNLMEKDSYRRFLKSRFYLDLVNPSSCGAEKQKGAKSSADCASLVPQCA
# MrgX1 agonist: activates human MrgX1 receptor signaling | Q96LB2 | MrgX1-HEK293 cells, Fluo-4 calcium fluorescence, agonist mode; stronger effect = higher value | B-score at 10 µM | 310,000 tested, 0.44% active;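 active = calcium response B-score plate-corrected fluorescence ratio at least 3 library SD, with starting fluorescence B-score inside 5 SD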
# Target sequence (Q96LB2 whole entry, looked up): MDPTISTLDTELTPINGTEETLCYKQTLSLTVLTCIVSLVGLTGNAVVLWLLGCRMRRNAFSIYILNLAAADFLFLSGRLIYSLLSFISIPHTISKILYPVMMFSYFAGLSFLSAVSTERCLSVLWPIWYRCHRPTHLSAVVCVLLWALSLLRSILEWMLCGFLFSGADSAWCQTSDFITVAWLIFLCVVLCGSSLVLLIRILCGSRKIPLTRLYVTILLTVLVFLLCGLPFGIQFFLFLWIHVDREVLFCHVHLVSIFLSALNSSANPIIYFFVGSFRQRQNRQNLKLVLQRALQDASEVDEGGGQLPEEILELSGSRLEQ
#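 times = overnight plating, then 30 min 37 °C plus 30 min room-temperature dye loading | assay system = stable human MrgX1 HEK293 cell line | input = fifteen thousand cells per well | signal = kinetic calcium dye fluorescence, Fluo-4 NW | dosing = compound delivered in addition one of three | read-out = B-scored fluorescence response ratio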
# MrgX1 allo act: allosterically activates human MrgX1 receptor signaling. Q96LB2. MrgX1-HEK293, Fluo-4 calcium flux, FDSS; stronger effect = higher value. B-score at 10 µM. 310,000 tested, 0.63% active. AID 588675;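 active = plate-corrected calcium response at least 3 library SD above typical, normal starting fluorescence, not activating the receptor alone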;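 note: compound read alongside a low EC10 to EC30 dose of BAM8-22 agonist; peak minus trough fluorescence over baseline measured at the second addition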
# RGS4 pot: RGS4 potentiation or activation. B-score at 10 µM. AID 463111. HEK293 M3R/inducible RGS4, carbachol calcium flux Fluo4; stronger effect = lower value. 310,000 tested, 0.92% active;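 active = B-score of the integrated calcium signal more than 4 SD below the library mean, with starting fluorescence not abnormally high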;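 note: negative B-score means reduced calcium response which marks RGS4 activation or potentiation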
#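 test system = M3R-expressing HEK293 line, RGS4 induced by doxycycline | probe or stimulus = carbachol at ECmax as muscarinic agonist stimulus | timing = dye loading 30 min 37 °C, buffer rest 30 min RT | signal = calcium dye Fluo4 fluorescence | evaluation = B score from integrated fluorescence ratio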
# MrgX1 antag: blocks BAM8-22 activation of human MrgX1 receptor; Q96LB2; MRGX1-HEK293 calcium flux, Fluo-4, BAM8-22 antagonism; stronger effect = lower value; B-score at 10 µM; 310,000 tested, 1.3% active; AID 588676;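 active = calcium-response B-score plate-corrected more than 3 library SD below zero, starting fluorescence within 5 deviations, no agonist response on first addition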;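 note: peak minus trough fluorescence over baseline after final BAM8-22 challenge near maximal dose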
# Hits are given with their value; 0 = inactive; - = no result given. A selection: hits, their analogues and other compounds. The true share with any hit is near 3.5%.
SMILES,RGS4 block,MrgX1 agonist,MrgX1 allo act,RGS4 pot,MrgX1 antag
CC1(C)CC(=O)C(C2C3=C(CC(C)(C)CC3=O)Oc3ccc4ccccc4c32)C(=O)C1 (centres undefined),0,40,0,0,0
O=C(c1ccco1)[C@@H]1[C@@H]2C(=O)N(c3ccccc3)C(=O)[C@@H]2C2c3ccccc3C=CN21 (some centres undefined),0,0,0,0,0
Cc1cccc(C)c1OCC(O)Cn1c2ccccc2c2ccccc21 (centres undefined),0,0,0,-7.1,0
O=C(N/N=C/c1ccc(OCCCF)cc1)c1cc(OCC(F)(F)F)ccc1OCC(F)(F)F,0,0,0,0,0
O=C(NC(=Nc1nc2ccccc2o1)NC(=O)c1ccccc1)c1ccccc1,0,0,0,0,0
C=CCn1c(SCc2csc(-c3ccc(C)cc3)n2)nnc1-c1ccccc1OC,0,0,0,0,-6.01
O=C(Nc1cccc(C(F)(F)F)c1)N1CCC(c2nc(-c3ccc(F)cc3)no2)CC1,0,0,0,-9.3,0
CC1=[N+](C)N(c2ccccc2)C(=O)C1N=C/C=C/c1ccccc1 (centres undefined),0,0,0,-7.5,0
Cc1ccccc1NC(=O)c1ccco1,0,0,0,0,0
COc1ccc(OC)c(CNn2c(-c3ccccc3F)nc3ccccc3c2=O)c1,0,0,0,0,-4.78
Cc1ccc(/C=N/NC(=O)Cc2cccn2C)s1,0,0,6.5,0,0
COc1ccccc1-n1cc(CN2CCN(CC(C)C)C(CCO)C2)cn1 (centres undefined),0,0,0,0,-5.8
Cn1nc(C(=O)Nc2ccccc2N2CCCC2)c2ccccc2c1=O,0,0,12,0,0
CN1C(=O)C2(c3ccccc31)C1CCCC=C1C(C#N)=C(N)C2(C#N)C#N (centres undefined),-,0,6.7,-,0
CCN(CC)Cc1ccccc1Sc1ccccc1,0,0,0,-9.21,0
CCCCN(C(=O)CN1C(=O)C2CC=CCC2C1=O)c1c(N)n(CCC)c(=O)[nH]c1=O (centres undefined),0,0,0,0,0
COc1cc(/C=C2\SC(=S)N(NC(=O)c3ccccc3O)C2=O)ccc1O,0,40,0,0,0
O=C(CNC1CCCCCC1)Nc1ccc(N2CCCC2)cc1,0,0,0,0,0
CNc1nc(CC(C)=O)ns1,0,0,0,0,0
O=C(O/N=C(\c1ccccc1)c1ccncc1)c1ccccc1Cl,0,0,0,0,0
Cc1ccc(-c2nc(=S)c3c(n2Cc2ccco2)CC(C)(C)OC3)cc1,0,0,0,0,-6.03
Cn1nnnc1Sc1ncnc2scc(-c3ccccc3)c12,0,0,0,0,0
COc1ccc(-c2nn(-c3ccccc3)cc2/C=N/O)cc1,0,0,0,0,0
CCN(CC)c1ccc(/C=C(/C#N)c2nc3ccc(C)cc3[nH]2)c(OC(C)C)c1,0,40,0,0,0
COc1ccc(NC(=S)NC(=O)C2CCCCC2)cc1,0,0,0,0,0
SMILES,RGS4 block,MrgX1 agonist,MrgX1 allo act,RGS4 pot,MrgX1 antag
O=C1NC(=S)/C(=C\c2ccc(-c3ccccc3Cl)o2)S1,0,0,0,-7.4,0
CCc1cc2c(-n3nc(C)cc3C)ncnc2s1,0,0,0,0,0
CCOCCCNC(=O)C(Cc1ccccc1)NS(=O)(=O)c1ccc2c(c1)c(=O)n(C)c(=O)n2C (centres undefined),0,0,0,0,-5.78
O=C1OCC2=C1C(c1ccc(F)cc1)CC(=O)N2c1ccccc1 (centres undefined),0,0,0,-7.7,0
C#CCOCCOCCOCCNc1nc(N2CCN(C(=O)CCCCCCCCCCNC(=O)[C@H](CCCCN)n3cc(CCO)nn3)CC2)nc(N2CCN(C(=O)CCCCCCCCCCNC(=O)[C@H](CCCCN)n3cc(C[C@@H](C)CC)nn3)CC2)n1,-,82.6,0,-,0
CCc1ccccc1N(CC(=O)NCc1ccco1)C(=O)CCC(=O)Nc1ccccn1,0,0,0,0,0
Cn1nc(-c2ccc(Cl)cc2)nc2c(=O)n(C)c(=O)nc1-2,0,0,0,0,-4.6
NC(=O)Nc1ccc(Oc2ncc(C(F)(F)F)cc2Cl)cc1,0,0,0,0,0
COc1ccc(CCNC(=O)CC(c2ccccc2)c2cccc(C)c2O)cc1OC (centres undefined),0,0,0,0,-5.9
Cc1ccc(OCC(O)Cn2c3ccccc3c3ccccc32)cc1 (centres undefined),0,0,0,0,0
Cc1cc(C)nc(/N=C(\N)Nc2ccc(F)c([N+](=O)[O-])c2)n1,0,38,0,0,0
COCCNC(=O)c1sc2nc(-c3ccccc3)cn2c1C,0,0,0,0,0
COc1ccc(NC(=O)/C(C#N)=C\c2ccc(Br)o2)cc1,0,0,0,0,0
O=C(CCc1nc(-c2ccccc2)c(-c2ccccc2)o1)OCc1ccc(Cl)cc1,0,0,0,0,0
N=C1S/C(=C\c2ccco2)C(=O)N1c1nccs1,0,48,0,0,0
Cc1ccccc1CN(CC(=O)Nc1cccc([N+](=O)[O-])c1)S(=O)(=O)c1ccc(Cl)cc1,0,0,0,-7.25,0
Cc1cccc(C)c1NC(=O)CN(C)c1ccc(C(F)(F)F)cn1,0,0,0,0,0
Cc1ccc([N+](=O)[O-])cc1S(=O)(=O)Nc1ccc(-c2ccc(N3CCCC3)nn2)cc1,0,0,16.2,0,0
COC(=O)c1nc2cc3c(cc2c(C)c1C(=O)OC)OCO3,0,0,0,0,0
CN1c2cccc3cccc(c23)N(C)C1c1cccs1,0,0,0,0,0
c1cnc2c(Oc3ncnc4sccc34)cccc2c1,0,0,0,0,0
O=C(N/N=C/c1ccc([N+](=O)[O-])s1)c1ccccc1Br,0,0,0,0,-5.3
CC1=NN(c2ccccc2)C(=O)C1C(=O)c1ccc(Cl)cc1 (centres undefined),0,32,0,0,0
COc1ccc(OC)c(C2=Nn3c(nnc3C3CCCCC3)SC2)c1,0,0,0,0,0
O=C(Nc1ncc2c(n1)-c1ccccc1OC2)c1ccccc1Cl,0,0,0,0,0
Cc1c(Br)c([N+](=O)[O-])nn1CC(=O)NCCc1c[nH]c2ccccc12,0,0,0,0,-5
Fc1ccc(-n2cc(CNCCc3ccccn3)c(-c3ccccc3Cl)n2)cc1,0,0,0,0,0
CCc1cccc(C)c1NC(=O)COC(=O)Cn1c(C)csc1=O,0,0,0,0,0
Cc1cn([C@H]2C=C[C@@H](CO)O2)c(=O)[nH]c1=O,0,0,9.41,0,0
